One block for each compound: values may come before it. The source made the active and inactive calls. No cut-off for these calls is given here.
Key:
Type in all cases: cell-based
[1] = molecular target: T1, von Hippel-Lindau disease tumor suppressor/Bromodomain-containing protein 9 (Homo sapiens) (UniProt Q9H8M2+P40337); experiment: PROTAC activity at VHL/BRD9 in human Ri-1 cells assessed as BRD9 protein degradation at 100 nM incubated for 4 hrs by MS proteomics analysis
In short: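 RI-1 cells treated in triplicate with compound (100 nM) or DMSO for 4 h; whole-cell proteome quantified by MS (6273 proteins), fold change versus control with t-test P-values.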

[2] = molecular target: T1, von Hippel-Lindau disease tumor suppressor/Bromodomain-containing protein 9 (Homo sapiens); experiment: PROTAC activity at VHL/BRD9 in human Ri-1 cells assessed as BRD9 protein degradation at 100 nM incubated for 4 hrs by Western blot analysis
In short: (§1)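 Ri-1 cells exposed to compound for the stated time before harvest; BRD9, BRD7 and β-actin measured by Western blot, band intensities quantified and set against DMSO-treated control.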

[3] = molecular target: T2, von Hippel-Lindau disease tumor suppressor/Bromodomain-containing protein 7 (Homo sapiens) (UniProt Q9NPI1+P40337); experiment: PROTAC activity at VHL/BRD7 in human Ri-1 cells assessed as BRD7 protein degradation at 100 nM incubated for 4 hrs by MS proteomics analysis
[4] = molecular target: T2, von Hippel-Lindau disease tumor suppressor/Bromodomain-containing protein 7 (Homo sapiens); experiment: PROTAC activity at VHL/BRD7 in human Ri-1 cells assessed as BRD7 protein degradation at 100 nM incubated for 4 hrs by Western blot analysis
[5] = molecular target: T2, von Hippel-Lindau disease tumor suppressor/Bromodomain-containing protein 7 (Homo sapiens); experiment: PROTAC activity at VHL/BRD7 in human HeLa cells assessed as remaining BRD7 protein level at 1 uM incubated for 4 hrs by Western blot analysis relative to control
[6] = molecular target: T2, von Hippel-Lindau disease tumor suppressor/Bromodomain-containing protein 7 (Homo sapiens); experiment: PROTAC activity at VHL/BRD7 in human HeLa cells assessed as remaining BRD7 protein level at 1 uM incubated for 16 hrs by Western blot analysis relative to control
[7] = molecular target: T1, von Hippel-Lindau disease tumor suppressor/Bromodomain-containing protein 9 (Homo sapiens); experiment: PROTAC activity at VHL/BRD9 in human HeLa cells assessed as protein degradation at 1 uM incubated for 4 hrs by Western blot analysis relative to control
In short: (§2)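 HeLa cells treated with compound for the stated time before harvest; BRD9, BRD7 and β-actin detected by Western blot with β-actin loading control; band intensities quantified.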

[8] = molecular target: T2, von Hippel-Lindau disease tumor suppressor/Bromodomain-containing protein 7 (Homo sapiens); experiment: PROTAC activity at VHL/BRD7 in human HeLa cells assessed as protein degradation at 1 uM incubated for 4 hrs by Western blot analysis relative to control
[9] = molecular target: T1, von Hippel-Lindau disease tumor suppressor/Bromodomain-containing protein 9 (Homo sapiens); experiment: PROTAC activity at VHL/BRD9 in human HeLa cells assessed as protein degradation at 1 uM incubated for 16 hrs by Western blot analysis relative to control; in short: as §2
[10] = molecular target: T2, von Hippel-Lindau disease tumor suppressor/Bromodomain-containing protein 7 (Homo sapiens); experiment: PROTAC activity at VHL/BRD7 in human HeLa cells assessed as protein degradation at 1 uM incubated for 16 hrs by Western blot analysis relative to control
[11] = molecular target: T1, von Hippel-Lindau disease tumor suppressor/Bromodomain-containing protein 9 (Homo sapiens); experiment: PROTAC activity at VHL/BRD9 in human HeLa cells assessed as remaining BRD9 protein level at 1 uM incubated for 16 hrs by Western blot analysis relative to control; in short: as §2
[12] = molecular target: T1, von Hippel-Lindau disease tumor suppressor/Bromodomain-containing protein 9 (Homo sapiens); experiment: PROTAC activity at VHL/BRD9 in human Ri-1 cells assessed as remaining BRD9 protein level at 10 nM incubated for 2 hrs by Western blot analysis relative to control; in short: as §1
[13] = molecular target: T2, von Hippel-Lindau disease tumor suppressor/Bromodomain-containing protein 7 (Homo sapiens); experiment: PROTAC activity at VHL/BRD7 in human Ri-1 cells assessed as remaining BRD7 protein level at 10 nM incubated for 2 hrs by Western blot analysis relative to control
[14] = molecular target: T1, von Hippel-Lindau disease tumor suppressor/Bromodomain-containing protein 9 (Homo sapiens); experiment: PROTAC activity at VHL/BRD9 in human Ri-1 cells assessed as remaining BRD9 protein level at 1 nM incubated for 2 hrs by Western blot analysis relative to control; in short: as §1
[15] = molecular target: T2, von Hippel-Lindau disease tumor suppressor/Bromodomain-containing protein 7 (Homo sapiens); experiment: PROTAC activity at VHL/BRD7 in human Ri-1 cells assessed as remaining BRD7 protein level at 1 nM incubated for 8 hrs by Western blot analysis relative to control
[16] = molecular target: T1, von Hippel-Lindau disease tumor suppressor/Bromodomain-containing protein 9 (Homo sapiens); experiment: PROTAC activity at VHL/BRD9 in human Ri-1 cells assessed as remaining BRD9 protein level at 100 nM incubated for 2 hrs by Western blot analysis relative to control; in short: as §1
[17] = molecular target: T2, von Hippel-Lindau disease tumor suppressor/Bromodomain-containing protein 7 (Homo sapiens); experiment: PROTAC activity at VHL/BRD7 in human Ri-1 cells assessed as remaining BRD7 protein level at 10 nM incubated for 8 hrs by Western blot analysis relative to control; in short: as §1
[18] = molecular target: T1, von Hippel-Lindau disease tumor suppressor/Bromodomain-containing protein 9 (Homo sapiens); experiment: PROTAC activity at VHL/BRD9 in human Ri-1 cells assessed as remaining BRD9 protein level at 0.1 nM incubated for 8 hrs by Western blot analysis relative to control; in short: as §1
[19] = molecular target: T1, von Hippel-Lindau disease tumor suppressor/Bromodomain-containing protein 9 (Homo sapiens); experiment: PROTAC activity at VHL/BRD9 in human Ri-1 cells assessed as remaining BRD9 protein level at 10000 nM incubated for 2 hrs by Western blot analysis relative to control; in short: as §1
[20] = molecular target: T1, von Hippel-Lindau disease tumor suppressor/Bromodomain-containing protein 9 (Homo sapiens); experiment: PROTAC activity at VHL/BRD9 in human Ri-1 cells assessed as remaining BRD9 protein level at 1 uM incubated for 8 hrs by Western blot analysis relative to control; in short: as §1
[21] = molecular target: T2, von Hippel-Lindau disease tumor suppressor/Bromodomain-containing protein 7 (Homo sapiens); experiment: PROTAC activity at VHL/BRD7 in human Ri-1 cells assessed as remaining BRD7 protein level at 100 nM incubated for 8 hrs by Western blot analysis relative to control; in short: as §1
[22] = molecular target: T1, von Hippel-Lindau disease tumor suppressor/Bromodomain-containing protein 9 (Homo sapiens); experiment: PROTAC activity at VHL/BRD9 in human Ri-1 cells assessed as remaining BRD9 protein level at 1 nM incubated for 8 hrs by Western blot analysis relative to control; in short: as §1
[23] = molecular target: T2, von Hippel-Lindau disease tumor suppressor/Bromodomain-containing protein 7 (Homo sapiens); experiment: PROTAC activity at VHL/BRD7 in human Ri-1 cells assessed as remaining BRD7 protein level at 1 nM incubated for 2 hrs by Western blot analysis relative to control
[24] = molecular target: T2, von Hippel-Lindau disease tumor suppressor/Bromodomain-containing protein 7 (Homo sapiens); experiment: PROTAC activity at VHL/BRD7 in human Ri-1 cells assessed as remaining BRD7 protein level at 10000 nM incubated for 2 hrs by Western blot analysis relative to control; in short: as §1
[25] = molecular target: T2, von Hippel-Lindau disease tumor suppressor/Bromodomain-containing protein 7 (Homo sapiens); experiment: PROTAC activity at VHL/BRD7 in human Ri-1 cells assessed as remaining BRD7 protein level at 1 uM incubated for 2 hrs by Western blot analysis relative to control
[26] = molecular target: T1, von Hippel-Lindau disease tumor suppressor/Bromodomain-containing protein 9 (Homo sapiens); experiment: PROTAC activity at VHL/BRD9 in human Ri-1 cells assessed as remaining BRD9 protein level at 100 nM incubated for 8 hrs by Western blot analysis relative to control; in short: as §1
[27] = molecular target: T2, von Hippel-Lindau disease tumor suppressor/Bromodomain-containing protein 7 (Homo sapiens); experiment: PROTAC activity at VHL/BRD7 in human Ri-1 cells assessed as remaining BRD7 protein level at 0.1 nM incubated for 8 hrs by Western blot analysis relative to control
[28] = molecular target: T2, von Hippel-Lindau disease tumor suppressor/Bromodomain-containing protein 7 (Homo sapiens); experiment: PROTAC activity at VHL/BRD7 in human Ri-1 cells assessed as remaining BRD7 protein level at 100 nM incubated for 2 hrs by Western blot analysis relative to control; in short: as §1
[29] = molecular target: T1, von Hippel-Lindau disease tumor suppressor/Bromodomain-containing protein 9 (Homo sapiens); experiment: PROTAC activity at VHL/BRD9 in human Ri-1 cells assessed as remaining BRD9 protein level at 1 uM incubated for 2 hrs by Western blot analysis relative to control; in short: as §1
[30] = molecular target: T1, von Hippel-Lindau disease tumor suppressor/Bromodomain-containing protein 9 (Homo sapiens); experiment: PROTAC activity at VHL/BRD9 in human Ri-1 cells assessed as remaining BRD9 protein level at 10 nM incubated for 8 hrs by Western blot analysis relative to control; in short: as §1
[31] = molecular target: T2, von Hippel-Lindau disease tumor suppressor/Bromodomain-containing protein 7 (Homo sapiens); experiment: PROTAC activity at VHL/BRD7 in human Ri-1 cells assessed as remaining BRD7 protein level at 1 uM incubated for 8 hrs by Western blot analysis relative to control

T1 sequence (P40337 whole entry, looked up): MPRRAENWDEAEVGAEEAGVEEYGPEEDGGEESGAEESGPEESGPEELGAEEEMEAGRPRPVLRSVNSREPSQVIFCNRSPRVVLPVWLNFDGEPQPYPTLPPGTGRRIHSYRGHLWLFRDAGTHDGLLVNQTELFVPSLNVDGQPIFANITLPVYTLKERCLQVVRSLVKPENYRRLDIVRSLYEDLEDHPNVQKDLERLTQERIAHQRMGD
T1 sequence (Q9H8M2 whole entry, looked up): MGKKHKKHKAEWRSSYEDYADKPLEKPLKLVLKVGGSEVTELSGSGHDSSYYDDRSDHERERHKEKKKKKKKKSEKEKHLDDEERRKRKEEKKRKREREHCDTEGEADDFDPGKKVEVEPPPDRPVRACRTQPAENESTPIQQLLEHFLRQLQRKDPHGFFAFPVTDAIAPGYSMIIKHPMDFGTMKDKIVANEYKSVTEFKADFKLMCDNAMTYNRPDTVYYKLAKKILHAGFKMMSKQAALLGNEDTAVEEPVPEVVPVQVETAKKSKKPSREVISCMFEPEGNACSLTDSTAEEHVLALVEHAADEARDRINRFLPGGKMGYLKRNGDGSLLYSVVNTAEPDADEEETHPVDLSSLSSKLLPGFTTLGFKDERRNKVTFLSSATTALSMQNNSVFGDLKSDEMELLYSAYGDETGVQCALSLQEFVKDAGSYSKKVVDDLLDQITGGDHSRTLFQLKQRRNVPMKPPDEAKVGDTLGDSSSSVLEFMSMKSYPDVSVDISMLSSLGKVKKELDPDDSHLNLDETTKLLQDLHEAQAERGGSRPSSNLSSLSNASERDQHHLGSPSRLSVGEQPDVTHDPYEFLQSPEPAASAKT
T2 sequence (P40337 whole entry, looked up): as the sequence (P40337 whole entry, looked up) above
T2 sequence (Q9NPI1 whole entry, looked up): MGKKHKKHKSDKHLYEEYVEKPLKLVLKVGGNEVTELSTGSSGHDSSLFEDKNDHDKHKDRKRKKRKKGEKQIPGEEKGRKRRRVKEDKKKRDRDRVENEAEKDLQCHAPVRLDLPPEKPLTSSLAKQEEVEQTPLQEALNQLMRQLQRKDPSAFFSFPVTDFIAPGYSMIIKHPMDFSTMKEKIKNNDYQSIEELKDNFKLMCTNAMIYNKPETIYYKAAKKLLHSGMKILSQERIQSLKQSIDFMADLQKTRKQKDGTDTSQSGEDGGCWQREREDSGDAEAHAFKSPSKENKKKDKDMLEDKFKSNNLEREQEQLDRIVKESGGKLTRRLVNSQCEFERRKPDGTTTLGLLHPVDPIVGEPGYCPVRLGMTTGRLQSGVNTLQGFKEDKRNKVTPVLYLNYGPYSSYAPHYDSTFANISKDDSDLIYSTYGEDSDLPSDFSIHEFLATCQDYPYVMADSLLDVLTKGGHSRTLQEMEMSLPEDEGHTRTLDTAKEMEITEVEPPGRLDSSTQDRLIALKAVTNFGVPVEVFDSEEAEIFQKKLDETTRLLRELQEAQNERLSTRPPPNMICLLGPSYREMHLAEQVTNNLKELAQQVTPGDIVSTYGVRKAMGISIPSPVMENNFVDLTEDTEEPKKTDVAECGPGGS

Activity [1]: inactive
Activity [2]: inactive
Activity [3]: inactive
Activity [4]: inactive
SMILES: COc1cc(-c2cn(C)c(=O)c3cnccc23)cc(OC)c1CN1CCN(CCCCCOc2cc(-c3scnc3C)ccc2CNC(=O)[C@@H]2C[C@H](O)CN2C(=O)[C@@H](NC(=O)C2(F)CC2)C(C)(C)C)CC1

Activity [5]: 81%
Activity [6]: 73%
Activity [7]: 20%
Activity [8]: 20%
Activity [9]: 30%
Activity [10]: 30%
Activity [11]: 78%
SMILES: COc1cc(-c2cn(C)c(=O)c3cnccc23)cc(OC)c1CN1CCN(CCOCCOCCOCCOCC(=O)N[C@H](C(=O)N2C[C@H](O)C[C@H]2C(=O)NCc2ccc(-c3scnc3C)cc2)C(C)(C)C)CC1

Activity [5]: 8%
Activity [12]: 113%
Activity [13]: 123%
Activity [14]: 110%
Activity [15]: 155%
Activity [16]: 50%
Activity [17]: 155%
Activity [18]: 117%
Activity [19]: 66%
Activity [20]: 6%
Activity [21]: 152%
Activity [22]: 109%
Activity [23]: 101%
Activity [24]: 33%
Activity [25]: 63%
Activity [26]: 63%
Activity [27]: 155%
Activity [28]: 75%
Activity [29]: 44%
Activity [30]: 103%
Activity [31]: 8%
SMILES: COc1cc(-c2cn(C)c(=O)c3cnccc23)cc(OC)c1CN1CCN(CCOCCOc2cc(-c3scnc3C)ccc2CNC(=O)[C@@H]2C[C@@H](O)CN2C(=O)[C@@H](NC(=O)C2(F)CC2)C(C)(C)C)CC1

From ChEMBL document CHEMBL5260840 (J Med Chem, 2019)
